Assay outcomes: PubChem BioAssay, Broad Institute
FN deposit inh = fibronectin deposition inhibition. AID 743247. inhibition, % at 12.6 µM. AH1F fibroblasts, Alexa488-fibronectin deposition fluorescence, overnight. 350,000 tested, 0.086% active;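 active = mean inhibition across replicates of 30% or more, regardless of how many single replicates reach that level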;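 note: positive control wells lacked labelled fibronectin entirely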
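Test system: AH1F fibroblast monolayer depositing Alexa488-labelled fibronectin into matrix. Input: 10000 cells per well. Technique: fluorescence, ex 485 nm, em 525 nm. Buffer or medium: DMEM plus 2% serum, read in PBS. Timing: 1 h cell adhesion before compound, then overnight fibronectin incubation. Compound: single dose, pinned. Read-out basis: inhibition from reduced deposited-fibronectin fluorescence.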
ARNT-TACC3 inh = disrupts binding between human ARNT and TACC3; Q9Y6A5; AlphaScreen His-ARNT PAS-B/GST-TACC3 binding, luminescence; TACC3 fragment carries E629A point mutation; inhibition, % at 9.99 µM; 390,000 tested, 0.66% active; AID 623870;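 active = mean inhibition of replicates at least 50% and at least half of replicates each reaching 50%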;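 note: 0% = complete ARNT plus TACC3 wells and 100% = ARNT alone without TACC3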
FGF22 binding = binders of recombinant human FGF22 by thermal shift; AID 651658; 340,000 tested, 1.5% active; activity (Tm shift, normalised), % at 9.99 µM; SYPRO orange fluorescence; percent of sucrose octasulfate shift, DMSO zero; Q9HCT0;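 active = mean Tm shift, scaled 0 neutral to 100 positive control, at about 1.3% or above, every replicate too, limit read from the data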
PDI turbidity = blocks human protein disulfide isomerase activity. P07237. PDI insulin aggregation turbidity, A650, 90 min. inhibition, % at 10 µM. 350,000 tested, 0.052% active. AID 588391;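 active = mean inhibition across replicates of 30% or more, whatever share of single replicates reach that level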
ERp5 block = inhibitors of human ERp5; ERp5 insulin aggregation, absorbance 650 nm, 90 min; inhibition, % at 9.99 µM; 350,000 tested, 0.05% active; AID 651711;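 active = mean replicate inhibition above about 25%, with every replicate also reaching it, limit read from the data, passing the limit was not always enough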
Target sequence (Q15084 whole entry, looked up): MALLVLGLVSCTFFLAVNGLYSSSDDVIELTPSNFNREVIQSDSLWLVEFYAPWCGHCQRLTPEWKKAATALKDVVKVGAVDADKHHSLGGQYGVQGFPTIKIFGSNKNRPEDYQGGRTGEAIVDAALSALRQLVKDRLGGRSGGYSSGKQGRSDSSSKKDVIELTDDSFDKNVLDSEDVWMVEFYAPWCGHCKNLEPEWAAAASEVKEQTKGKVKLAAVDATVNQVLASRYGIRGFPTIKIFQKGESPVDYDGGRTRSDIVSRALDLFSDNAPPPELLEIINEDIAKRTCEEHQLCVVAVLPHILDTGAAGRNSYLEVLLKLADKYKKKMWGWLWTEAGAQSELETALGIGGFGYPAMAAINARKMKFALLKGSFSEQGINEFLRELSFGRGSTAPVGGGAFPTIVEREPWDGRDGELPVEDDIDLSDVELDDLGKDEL
AF4-AF9 inh = MLL-AF4/AF9 protein interaction inhibition | P42568 | AlphaScreen, biotin-AF4 peptide binding to FLAG-AF9 | inhibition, % at 10 µM | 350,000 tested, 0.47% active;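 active = every replicate reaching a set inhibition limit, whatever the replicate mean, cut at about 25% in these data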;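 note: 0% = plate neutral control median and 100% = total signal loss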
* hit, by the source's call; · = no result given. The list is not random: actives were taken first. Their share in the collection is about 2.1%.

SMILES	FN deposit inh	ARNT-TACC3 inh	FGF22 binding	PDI turbidity	ERp5 block	AF4-AF9 inh
COc1ccc(CN(C)C[C@@H]2Oc3ccc(NC(=O)Cc4cn(C)c5ccccc45)cc3CC(=O)N([C@H](C)CO)C[C@@H]2C)cc1	·	5	0	·	-7	8
O=[N+]([O-])c1c(Nc2cccc(O)c2)cc(Cl)c2nonc12	35*	4	0	23	2	5
Cc1nn(CC(=O)NC2C(=O)N3C(C(=O)O)=C(CSc4nnnn4C)CSC23)cc1Br (centres undefined)	-8	-5	0	-4	-6	4
COc1cccc(-c2ccc([C@H]3[C@H](CO)N4C(=O)CN(C(=O)C5CC5)C[C@@H]34)cc2)c1	-2	·	·	·	-8	0
O=C(Nc1ccccc1)N1C[C@@H]2N[C@H](C1)[C@@H]2c1ccc(/C=C/c2ccccc2)cc1	-8	·	·	·	-2	29*
O=C(O)/C(=C\c1cccc(F)c1)c1ccc(S(=O)(=O)N2CCCC2)s1	2	-8	0	-3	-3	0
CCCN1C[C@H](C)[C@H](OC)CN(C)C(=O)c2cc(NC(=O)C3CC3)ccc2OC[C@@H]1C	-4	-5	0	·	-5	-2
C[C@@H]1CCCCO[C@@H](CN(C)Cc2ccc3c(c2)OCO3)[C@@H](C)CN([C@H](C)CO)C(=O)c2cc(NC(=O)c3ccncc3)ccc2O1	-4	-9	0	·	·	·
COc1ccc(CN2CCN(c3ncnc4scc(-c5ccc(F)cc5)c34)CC2)cc1	4	48*	0	-6	0	10
CC(C)c1onc(C(=O)Nc2cccc(Cl)c2)c1[N+](=O)[O-]	15	5	43*	-9	-1	1
Cc1ncc(CO)c(/C=N/NC(=O)c2cc3c(s2)CCCC3)c1O	3	62*	1	-11	-10	13
CC(=O)N1CCN(CC(=O)Nc2ccc(C)c(S(=O)(=O)N(C)C)c2)CC1	12	-3	43*	0	6	-1
Nc1ccc(NC(=O)c2ccco2)c(Cl)c1	4	3	44*	-3	7	-2
O=C(C[C@@H]1C=C[C@@H](NC(=O)Nc2ccccc2)[C@H](CO)O1)NCc1ccccn1	·	2	0	·	3	-5
Cc1cccc(/C=C(\C(=O)O)c2ccc(S(=O)(=O)N3CCCC3)s2)c1	·	45*	0	-7	2	-5
O=C(NCCN1CCN(c2ccccc2F)CC1)c1ccc2nc3ccccc3c(=O)n2c1	2	48*	0	2	5	2
C=CCn1c(COc2ccc(Cl)cc2)nnc1SCC(=O)N/N=C/c1cccc(O)c1	·	-2	·	8	·	·
CCCN1[C@@H]2c3ccc(C4=CCCCC4)c(=O)n3C[C@H]1[C@H](CO)[C@H]2C(=O)Nc1ccccc1	·	5	0	·	-3	3
Cc1cc(C(=O)NCC(c2ccco2)N(C)C)ccc1[N+](=O)[O-] (centres undefined)	3	-3	0	2	7	46*
Cc1cc(C)cc(NC(=S)NCCSc2ccc(Cl)cc2)c1	-19	3	44*	6	5	2
CN1c2ccc(-c3cccc(F)c3)cc2[C@H]2[C@H](CCN2C(=O)C2CCC2)[C@H]1CO	-25	·	·	·	·	28*
C/C(CCc1ccccc1)=N\NC(=O)COc1ccccc1C	2	-6	43*	0	-1	-9
Nc1ccc2c(c1)C(=O)c1cc(N)c(Cl)cc1-2	-6	4	43*	-9	1	10
CCN1[C@@H]2c3ccc(-c4ccccc4OC)c(=O)n3C[C@@H]2[C@@H](CO)[C@@H]1C(=O)NCC1CC1	·	-13	0	·	1	-1
COc1cccc(-c2ccc([C@H]3[C@H](CO)N4C(=O)CN(C(=O)C5CCC5)C[C@@H]34)cc2)c1	3	·	·	·	-5	-3
C[C@@H]1CN([C@@H](C)CO)C(=O)Cc2cc(NC(=O)c3ccncc3)ccc2O[C@H]1CN(C)Cc1ccc(Cl)c(Cl)c1	·	48*	0	·	2	13
CN(C)CCCNC(=O)c1cc2sc3ccccc3c2s1	-2	·	44*	-23	1	5
CC(C)C[C@H]1COCc2cn(nn2)CC[C@H](Cc2ccccc2)C(=O)N1	1	·	0	·	-1	-1
O=c1nc(N2CCOCC2)nc(N/N=C/c2ccc3c(c2)OCO3)[nH]1	4	-11	44*	-4	-1	-10
